According to ChEMBL document CHEMBL1138340, “Cannabilactones: a novel class of CB2 selective agonists with peripheral analgesic activity” (J Med Chem, 2007):
Calls of active or inactive are those of the source.

What was measured:
[1] = biological target: Cannabinoid receptor 2 (Mus musculus, UniProt P47936); assay: Displacement of [3H]CP-55940 from CB2 receptor in mouse spleen membranes; format: cell membranes, Membrane
Method in brief: (§1)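 Competitive displacement of [3H]CP55,940 (3.08 nM) from rat forebrain synaptosomal membranes (CB1) or frozen mouse spleen membranes (CB2), 40–50 µg protein. Test ligand at eight concentrations in DMSO. Incubation 1 h at 30 °C in TME buffer (25 mM Tris, 5 mM MgCl2, 1 mM EDTA) with 0.1% BSA. Nonspecific binding defined with 200 nM CP55,940. Bound ligand separated by rapid filtration and read by scintillation counting. Data from three independent experiments fitted by four-parameter logistic to give IC50, converted to Ki by Cheng–Prusoff.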

[2] = Selectivity of mouse CB2 receptor over rat CB1 receptor
Method in brief: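 Ratio of Ki values from [3H]CP55,940 displacement using rat brain synaptosomal membranes (CB1) and mouse spleen membranes (CB2). Both incubated 1 h at 30 °C in TME with 0.1% BSA. IC50 from three independent experiments converted to Ki by Cheng–Prusoff.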

[3] = biological target: Cannabinoid receptor 1 (Rattus norvegicus, UniProt P20272); assay: Displacement of [3H]CP-55940 from CB1 receptor in rat brain synaptosomes; format: subcellular
Method in brief: as §1, with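 “Test” for “Competitive displacement of [3H]CP55,940 (3.08 nM) from rat forebrain synaptosomal membranes (CB1) or frozen mouse spleen membranes (CB2), 40–50 µg protein. Test”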

[4] = biological target: Cannabinoid receptor 2 (Mus musculus) (UniProt P47936); assay: Agonist activity at CB2 receptor in mouse spleen membranes at 1 uM after 2 hrs by [35S]GTP-gamma-S binding assay; format: functional, cell membranes; conditions: Membrane
Method in brief: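 Mouse spleen lysed in a cell disruption bomb, centrifuged at 1000 g then 175000 g, and resuspended in TME with 0.1% BSA. Membranes (24–40 µg) incubated 2 h at 30 °C with test compound at 1 µM, 30 µM GDP and 0.05 nM [35S]GTPγS. Nonspecific binding defined with 10 µM unlabeled GTPγS. Bound label measured after GF/B filtration by scintillation counting. Reported with standard deviations.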

[5] = biological target: Cannabinoid receptor 2 (Mus musculus) (UniProt P47936); assay: Agonist activity at CB2 receptor in mouse spleen membranes assessed as inhibition of forskolin-stimulated cAMP production; format: functional, cell membranes; conditions: Membrane
[6] = system: Rattus norvegicus; assay: Antinociceptive activity in sc dosed Sprague-Dawley rat assessed as paw withdrawal latency to radiant heat after 20 mins; format: functional
Method in brief: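 Male Sprague–Dawley rats, 200–300 g. Drug in DMSO, 50 µL, injected subcutaneously into the plantar hindpaw 20 min before testing. […] A50 (dose giving 50% MPE) taken from dose–response curves by Tallarida–Murray. n=6 per group, mean ± SEM.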

[7] = system: Rattus norvegicus; assay: Neurotoxicity in Sprague-Dawley rat assessed as ambulation on rotarod apparatus at 3.3 mg/kg, ip after 15 mins; format: toxicity, organism-based; set-up: dose 3.3 mg/kg, route intraperitoneal; conditions: in vivo, 0.25 h
Method in brief: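 Rats trained to stay 180 s on a rotarod at 10 rpm. Drug given i.p. at 3.3 mg/kg. Time to fall recorded 15 min after dosing, with a 180 s cutoff; comparison is to vehicle baseline.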

Chain of Cannabinoid receptor 2 (Mus musculus) (P47936 whole entry): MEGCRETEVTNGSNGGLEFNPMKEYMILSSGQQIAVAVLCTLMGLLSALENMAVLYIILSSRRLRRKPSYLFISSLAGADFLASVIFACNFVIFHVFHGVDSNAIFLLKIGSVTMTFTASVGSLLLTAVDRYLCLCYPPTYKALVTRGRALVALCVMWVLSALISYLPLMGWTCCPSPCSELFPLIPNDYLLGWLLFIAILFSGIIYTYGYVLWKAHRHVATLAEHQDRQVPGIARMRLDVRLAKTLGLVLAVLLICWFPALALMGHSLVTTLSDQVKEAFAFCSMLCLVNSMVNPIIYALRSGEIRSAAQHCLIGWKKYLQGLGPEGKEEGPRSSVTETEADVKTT
Chain of Cannabinoid receptor 2 (P47936 whole entry): as above
Chain of Cannabinoid receptor 1 (P20272 whole entry): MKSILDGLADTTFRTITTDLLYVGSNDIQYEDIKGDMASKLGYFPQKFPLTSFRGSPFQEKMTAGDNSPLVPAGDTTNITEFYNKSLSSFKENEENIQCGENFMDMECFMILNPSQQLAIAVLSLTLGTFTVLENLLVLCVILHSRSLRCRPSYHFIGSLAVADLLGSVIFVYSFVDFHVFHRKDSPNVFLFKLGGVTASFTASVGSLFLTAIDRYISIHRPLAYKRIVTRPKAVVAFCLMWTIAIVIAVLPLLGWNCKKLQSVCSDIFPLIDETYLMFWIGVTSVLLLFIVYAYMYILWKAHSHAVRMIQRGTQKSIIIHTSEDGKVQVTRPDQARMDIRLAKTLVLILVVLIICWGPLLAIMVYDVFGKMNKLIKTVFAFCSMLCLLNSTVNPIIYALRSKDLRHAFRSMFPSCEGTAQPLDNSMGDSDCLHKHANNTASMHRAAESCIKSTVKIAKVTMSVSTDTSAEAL

| Compound | Ki [1] [nM] | Ratio Ki [2] | Ki [3] [nM] | Activity [4] [%] | Activity [5] | A50 [6] [mg/kg] | Activity [7] |
| --- | --- | --- | --- | --- | --- | --- | --- |
| CCCCCCC(C)(C)c1cc(O)c2c(c1)OC(C)(C)c1ccc(O)cc1-2 | 4.8 | 0.54 | – | – | – | – | – |
| CCCCCCC(C)(C)c1cc(O)c2c(c1)oc(=O)c1ccc(C)cc12 | 3.1 | – | 39 | – | – | – | – |
| Cc1c(C(=O)c2cccc3ccccc23)c2cccc3c2n1[C@H](CN1CCOCC1)CO3 | – | – | – | 56 | – | – | – |
| CCCCCCC(C)(C)c1cc(O)c2c(c1)OC(C)(C)c1ccc(OC)cc1-2 | 5.9 | 0.92 | 5.4 | 42 | – | – | – |
| CCCCCCC(C)(C)c1cc(O)c2c(c1)oc(=O)c1ccc(OC)cc12 | 6.7 | 54 | 360 | 50 | Active | 1.6 | – |
| CCCCCCC(C)(C)c1cc(O)c2c(c1)OC(C)(C)c1ccc(C)cc1-2 | 1.1 | 0.86 | 0.95 | – | – | – | – |
| CCCCCCC(C)(C)c1cc(O)c2c(c1)oc(=O)c1ccc(O)cc12 | 0.82 | 490 | 400 | 55 | Active | 4.5 | Non-toxic |
